This is an account of results in article PMC12124217 (RSC Medicinal Chemistry, 2025).

For data set [1] the following is noted: advertised; ref Millipore Sigma; cited from earlier work.
The test system of a further data set is MDA-MB-468 (EGFR+) cells. The data set is described as follows: MTT cell viability assay. In kind it is cell-based. The settings on record: neat CD, up to concentrations as high as 100 μM. The method in brief: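 MDA-MB-468 cells were treated with test compound alone or as cyclodextrin complexes, then read out by MTT. Complex stocks were made by shake-flask and passed through a 0.45 μm filter. […] Values are the mean of 10 replicates ± standard deviation.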

Data set [2] is described as follows: Phase-solubility study of tcyDTDO with BCD. Format: physicochemical. The settings on record: BCD with saturated tcyDTDO, 25.0 °C.
The conditions of data set [3]: cited from earlier work.

Structures are written as SMILES.

As to `CC(O)COC[C@H]1O[C@@H]2O[C@H]3[C@H](O)[C@@H](O)[C@@H](O[C@H]4[C@H](O)[C@@H](O)[C@@H](O[C@H]5[C@H](O)[C@@H](O)[C@@H](O[C@H]6[C@H](O)[C@@H](O)[C@@H](O[C@H]7[C@H](O)[C@@H](O)[C@@H](O[C@H]8[C@H](O)[C@@H](O)[C@@H](O[C@H]1[C@H](O)[C@H]2O)O[C@@H]8COCC(C)O)O[C@@H]7COCC(C)O)O[C@@H]6COCC(C)O)O[C@@H]5COCC(C)O)O[C@@H]4COCC(C)O)O[C@@H]3COCC(C)O` (stereo partly drawn) [HPB, 2-hydroxypropyl-beta-cyclodextrin], the Solubility in water result in data set [1] is “roughly 45 g per 100 mL”. The “Effect on cell viability” value with MDA-MB-468 (EGFR+) cells was “did not have any significant adverse effect on cell viability”.
As for `OC[C@H]1O[C@@H]2O[C@H]3[C@H](O)[C@@H](O)[C@@H](O[C@H]4[C@H](O)[C@@H](O)[C@@H](O[C@H]5[C@H](O)[C@@H](O)[C@@H](O[C@H]6[C@H](O)[C@@H](O)[C@@H](O[C@H]7[C@H](O)[C@@H](O)[C@@H](O[C@H]8[C@H](O)[C@@H](O)[C@@H](O[C@H]1[C@H](O)[C@H]2O)O[C@@H]8CO)O[C@@H]7CO)O[C@@H]6CO)O[C@@H]5CO)O[C@@H]4CO)O[C@@H]3CO` [BCD, beta-cyclodextrin], the “Highest achievable concentration of CD in solution” value in data set [2] is 4.43 mM. Further, the “Cavity volume, literature” value in data set [3] is 262 Å^3. Besides, the “Effect on cell viability” value in the data set with MDA-MB-468 (EGFR+) cells was “did not have any significant adverse effect on cell viability”.
